Test [1] has as its target Smoothened (Mus musculus) (UniProt P56726). As to the kind of experiment: Inhibition of Smo-mediated Hh signaling in mouse Shh-light2 cells by luciferase reporter gene assay.
Test [2] shares this target. Put plainly: Inhibition of Smo-mediated Hh signaling in mouse Shh-light2 cells at 0.3 uM by luciferase reporter gene assay. Conditions: Shh Light II. On the technique in general: Reporter assays use an easily measured gene product as a stand-in for the process of interest.
For test [3], the system named is C3H 10T1/2. As to the kind of experiment: Inhibition of SAG-induced differentiation of mouse mesenchymal pluripotent C3H10T1/2 cells to alkaline phosphatase positive oeseoblasts after 6 days. To be noted: C3H 10T1/2, 6 days.
The subject of test [4] is C3H 10T1/2. Put plainly: Inhibition of SAG-induced differentiation of mouse mesenchymal pluripotent C3H10T1/2 cells to alkaline phosphatase positive oeseoblasts at 10 uM after 6 days. Conditions: C3H 10T1/2, 6 days.
For test [5], the target named is Smoothened (Mus musculus) (UniProt P56726). Put plainly: Inhibition of Smo-mediated Hh signaling in mouse Shh-light2 cells at 3 uM by luciferase reporter gene assay. To be noted: Shh Light II.
Smoothened (Mus musculus), sequence (P56726 whole entry, looked up): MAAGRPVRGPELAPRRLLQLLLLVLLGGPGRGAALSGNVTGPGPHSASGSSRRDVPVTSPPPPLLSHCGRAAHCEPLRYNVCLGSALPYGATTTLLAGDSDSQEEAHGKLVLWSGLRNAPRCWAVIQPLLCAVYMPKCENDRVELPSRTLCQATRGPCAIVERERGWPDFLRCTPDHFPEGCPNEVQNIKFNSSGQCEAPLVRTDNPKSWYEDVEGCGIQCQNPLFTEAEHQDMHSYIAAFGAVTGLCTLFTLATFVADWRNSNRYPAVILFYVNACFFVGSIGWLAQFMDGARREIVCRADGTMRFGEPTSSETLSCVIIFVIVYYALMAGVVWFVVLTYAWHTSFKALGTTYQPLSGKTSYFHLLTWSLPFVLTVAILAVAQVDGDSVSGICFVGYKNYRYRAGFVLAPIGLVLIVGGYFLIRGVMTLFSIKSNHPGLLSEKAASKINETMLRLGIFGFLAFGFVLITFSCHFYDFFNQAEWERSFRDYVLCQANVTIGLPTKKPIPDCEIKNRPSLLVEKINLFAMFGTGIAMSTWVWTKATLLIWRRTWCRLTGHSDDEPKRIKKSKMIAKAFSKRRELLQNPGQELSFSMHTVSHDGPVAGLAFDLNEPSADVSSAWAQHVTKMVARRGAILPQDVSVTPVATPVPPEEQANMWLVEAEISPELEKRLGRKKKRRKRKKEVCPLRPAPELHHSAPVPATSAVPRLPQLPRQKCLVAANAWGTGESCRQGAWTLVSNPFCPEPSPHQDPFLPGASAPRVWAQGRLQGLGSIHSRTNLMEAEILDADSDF
A short description of test [6]: Antiproliferative activity against SAG-induced rat cerebellar granule cell precursors by [3H]-thymidine incorporation assay. In kind it is functional. In a few lines: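 Primary rat cerebellar granule cell precursors stimulated with SAG (0.01 μM) together with increasing concentrations of test compound. Proliferation read as [3H]-thymidine incorporation, expressed as % of maximal SAG response. Quadruplicates, n = 3–10 independent experiments. IC50 and Hill coefficient obtained by curve fitting.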
For orientation: Uptake of a labelled nucleoside into DNA is a usual measure of proliferation.

Test [7] is described as follows: Ratio of cyclopamine IC50 to compound IC50 for inhibition of SAG-induced rat cerebellar granule cell precursors by [3H]-thymidine incorporation assay. In kind it is functional.
Another test concerns the target Protein smoothened (Homo sapiens, UniProt Q99835). As to the kind of experiment: Displacement of BODIPY-labelled cyclopamine from human Smo receptor expressed in HEK293 cells after 2 hrs by fluorescence microscopy. In kind it is cell-based. In a few lines: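 HEK293 cells stably expressing human Smo, grown on poly-D-lysine coverslips and fixed in 4% paraformaldehyde. BODIPY fluorescence above the no-probe background, normalized to DAPI nuclear area in 3–4 fields per coverslip, given as % of probe-alone signal.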

Test [8] is described as follows: Ratio of Cur61414 IC50 to compound IC50 for inhibition of SAG-induced rat cerebellar granule cell precursors by [3H]-thymidine incorporation assay. The format is functional.
The next test is filed under the species Rattus norvegicus. Put plainly: Antiproliferative activity against rat cerebellar granule cell precursors at 1 uM by [3H]-thymidine incorporation assay. The format is functional.
Test [9] addresses Smoothened (Mus musculus) (UniProt P56726). Put plainly: Antagonist activity at Smo receptor.

Active and inactive are the calls of the source. No cut-off for these calls is given here.

Protein smoothened, sequence (Q99835 whole entry): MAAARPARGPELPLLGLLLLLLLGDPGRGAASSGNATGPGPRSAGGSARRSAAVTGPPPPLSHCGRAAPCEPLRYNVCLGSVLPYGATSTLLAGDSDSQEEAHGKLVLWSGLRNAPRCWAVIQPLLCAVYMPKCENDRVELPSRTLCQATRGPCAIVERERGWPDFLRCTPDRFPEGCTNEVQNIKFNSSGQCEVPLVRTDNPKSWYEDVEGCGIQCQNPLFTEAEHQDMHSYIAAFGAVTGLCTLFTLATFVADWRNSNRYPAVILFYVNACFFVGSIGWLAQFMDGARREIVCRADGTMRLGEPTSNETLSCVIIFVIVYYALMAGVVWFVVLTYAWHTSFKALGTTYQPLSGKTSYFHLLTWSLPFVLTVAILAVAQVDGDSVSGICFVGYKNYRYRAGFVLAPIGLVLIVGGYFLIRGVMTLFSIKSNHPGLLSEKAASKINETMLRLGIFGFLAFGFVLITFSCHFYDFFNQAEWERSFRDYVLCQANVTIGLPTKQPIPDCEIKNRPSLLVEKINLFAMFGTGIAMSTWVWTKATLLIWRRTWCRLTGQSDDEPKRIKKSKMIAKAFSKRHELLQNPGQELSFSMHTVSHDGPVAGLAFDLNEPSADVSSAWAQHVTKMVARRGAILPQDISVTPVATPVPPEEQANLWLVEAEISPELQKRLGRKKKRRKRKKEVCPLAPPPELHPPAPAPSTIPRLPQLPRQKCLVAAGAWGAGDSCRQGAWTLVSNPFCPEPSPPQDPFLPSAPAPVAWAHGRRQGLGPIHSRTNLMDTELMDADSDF

As for `COc1cc(C(=O)NC(=S)Nc2ccc(C)c(NC(=O)c3ccc(-c4ccc(F)cc4)cc3)c2)cc(OC)c1OC`, the figures for the IC50 (in test [1]; in the test with C3H 10T1/2 [3]) were 29 nM and 30 nM, respectively. Moreover, the values for the inhibition in [2] and in test [5] were 96% and 97%, respectively. Also, the inhibition (as a rule, the change of the read-out against control, counted positive when it falls) at 10 µM in the test with C3H 10T1/2 [4] amounted to 86%.
With `COc1cccc(CN(C(=O)CC(C)(C)C)[C@H]2C[C@@H](C(=O)N3CCNCC3)N(Cc3ccc4c(c3)OCO4)C2)c1`, the IC50 (commonly the concentration at which inhibition is half-maximal) turned out to be 140 nM in test [1], 300 nM with C3H 10T1/2 [3] and 95 nM in [6].
For `CS(=O)(=O)c1ccc(C(=O)Nc2ccc(Cl)c(-c3ccccn3)c2)c(Cl)c1` [VISMODEGIB], the IC50 with C3H 10T1/2 [3] amounted to 11 nM; in [6], 4 nM. Also, the inhibition at 10 µM with C3H 10T1/2 [4] amounted to 99%.
Consider `COc1cc(C(=O)NC(=S)Nc2cccc(-c3cn4ccccc4n3)c2)cc(OC)c1OC`, for which the values for the IC50 (in test [1]; in the test with C3H 10T1/2 [3]) were 820 nM and 550 nM, respectively. For the same compound, the inhibition at 10 µM in the test on C3H 10T1/2 [4] is 94%. Besides, the inhibition in test [5] came out at 93%.
As for `CC1=C2C[C@H]3[C@@H](CC=C4C[C@@H](O)CC[C@@]43C)[C@@H]2CC[C@]12O[C@@H]1C[C@H](C)CN[C@H]1[C@H]2C` [CYCLOPAMINE], the IC50 in the test on C3H 10T1/2 [3] worked out at 620 nM; in test [6], 100 nM. For the same compound, the inhibition at 10 µM with C3H 10T1/2 [4] was determined as 98%.
For the compound `COc1cc(C(=O)NC(=S)Nc2ccc(C)c(C(=O)Nc3ccccc3)c2)cc(OC)c1OC`, the IC50 was determined as 1800 nM in test [1] and 2500 nM in the test on C3H 10T1/2 [3]. Moreover, the figures for the inhibition in test [2] and in test [5] were 13% and 89%, respectively. Moreover, in the test with C3H 10T1/2 [4], the inhibition at 10 µM came to 99%.
With `COc1cc(C(=O)NC(=N)Nc2ccc(C)c(NC(=O)c3ccc(-c4ccccc4)cc3)c2)cc(OC)c1OC`, the “Ratio IC50” value in test [7] and in [8] was 20 in each case. In addition, the IC50 came to 5 nM on Protein smoothened, 15 nM in [1], 11 nM with C3H 10T1/2 [3] and 6 nM in test [6]. The result in the test listed under Rattus norvegicus was inactive.
Take `COc1cc(C(=O)NC(=S)Nc2cccc(-c3cc4ccccc4[nH]3)c2)cc(OC)c1OC`: the half-inhibitory concentration (IC50) in test [1] is 180 nM; with C3H 10T1/2 [3], 280 nM. For the same compound, in the test with C3H 10T1/2 [4], the inhibition at 10 µM was determined as 102%. The inhibition in [5] is 90%.
As to `COc1cc(C(=O)NC(=S)Nc2cccc(NC(=O)c3ccccc3)c2)cc(OC)c1OC`, the IC50 was determined as 300 nM on Protein smoothened; 650 nM in [1]; 900 nM in the test on C3H 10T1/2 [3]; 338 nM in test [6]; 650 nM in [9]. Besides, the figures for the inhibition in [2] and in test [5] were 15% and 96%, respectively. Moreover, the inhibition at 10 µM in the test on C3H 10T1/2 [4] stood at 96%. The outcome in the test filed under Rattus norvegicus was inactive.
Turning to `COc1cc(C(=O)NC(=S)Nc2ccc(C)c(NC(=O)c3ccc(-c4ccccc4)cc3)c2)cc(OC)c1OC`, the “Ratio IC50” value in test [7] and in [8] was 20 throughout. Moreover, the IC50 on Protein smoothened turned out to be 63 nM; in test [1], 41 nM; in the test on C3H 10T1/2 [3], 60 nM; in test [6], 9 nM. The inhibition in test [2] and in [5] was 98% throughout. In the test with C3H 10T1/2 [4], the inhibition at 10 µM is 100%. In the test listed under Rattus norvegicus, the outcome was inactive.
For the compound `COc1cc(C(=O)NC(=O)Nc2ccc(Cl)c(NC(=O)c3ccc(-c4ccccc4)cc3)c2)cc(OC)c1OC`, the IC50 was found to be 80 nM in test [1] and 100 nM in the test with C3H 10T1/2 [3]. Besides, the inhibition in test [2] is 95%; in [5], 98%. For the same compound, the inhibition at 10 µM with C3H 10T1/2 [4] came out at 72%.
For `COc1cc(C(=O)NC(=O)Nc2ccc(C)c(NC(=O)c3ccc(-c4ccccc4)cc3)c2)cc(OC)c1OC`, the “Ratio IC50” value in [7] and in test [8] was 20 each time. In addition, the 50% inhibitory concentration (IC50) at Protein smoothened turned out to be 24 nM; in [1], 13 nM; with C3H 10T1/2 [3] it was 25 nM; in test [6], 6 nM. For the same compound, the inhibition in [2] was determined as 96%; in [5], 99%. In addition, the inhibition at 10 µM with C3H 10T1/2 [4] stood at 101%. For the same compound, in the test listed under Rattus norvegicus, the result was inactive.
On to `COc1cc(C(=O)NC(=N)Nc2cccc(NC(=O)c3ccc(N4CCOCC4)cc3)c2)cc(OC)c1OC`, for which the IC50 in [1] was 220 nM; in the test with C3H 10T1/2 [3], 200 nM.
For `COc1cc(C(=O)NC(=S)Nc2cccc(NC(=O)c3ccc(-c4ccc(F)cc4)cc3)c2)cc(OC)c1OC`, the IC50 in test [1] stood at 100 nM; in the test on C3H 10T1/2 [3], 140 nM. Further, the inhibition at 10 µM in the test on C3H 10T1/2 [4] turned out to be 95%. In test [5], the inhibition came to 97%.
Turning to `COc1cc(C(=O)NC(=S)Nc2ccc(Cl)c(NC(=O)c3ccc(-c4ccccc4)cc3)c2)cc(OC)c1OC`, the IC50 in [1] was 130 nM; with C3H 10T1/2 [3] it was 380 nM. Further, the inhibition amounted to 85% in test [2] and 99% in test [5]. Further, in the test with C3H 10T1/2 [4], the inhibition at 10 µM worked out at 101%.
Consider `COc1cc(C(=O)NC(=N)Nc2ccc(C)c(NC(=O)c3cccc(-c4ccccc4)c3)c2)cc(OC)c1OC`, for which the values for the 50% inhibitory concentration (IC50) (in [1]; in the test with C3H 10T1/2 [3]) were 110 nM and 260 nM, respectively.
On to `COc1cc(C(=O)NC(=N)Nc2cccc(NC(=O)c3ccccc3)c2)cc(OC)c1OC`, for which the figures for the IC50 (in test [1]; with C3H 10T1/2 [3]; in test [9]) were 290 nM, 430 nM and 290 nM, respectively.
Regarding `COc1cc(C(=O)NC(=S)Nc2ccc(Cl)c(C(=O)Nc3ccccc3)c2)cc(OC)c1OC`, the half-inhibitory concentration (IC50) is 520 nM in [1] and 1500 nM in the test with C3H 10T1/2 [3]. For the same compound, the inhibition in test [2] is 11%; in test [5], 95%. The inhibition at 10 µM in the test on C3H 10T1/2 [4] was 96%.
On to `COc1cc(C(=O)NC(=N)Nc2cccc(NC(=O)c3ccc(-c4ccc(F)cc4)cc3)c2)cc(OC)c1OC`, for which the values for the IC50 (in test [1]; in the test on C3H 10T1/2 [3]) were 33 nM and 30 nM, respectively.
With `COc1cc(C(=O)NC(=S)Nc2cccc(NC(=O)c3ccc(-c4ccccc4)cc3)c2)cc(OC)c1OC`, the figures for the IC50 (in test [1]; in the test on C3H 10T1/2 [3]) were 90 nM and 80 nM, respectively. Besides, the inhibition at 10 µM in the test with C3H 10T1/2 [4] amounted to 62%. The inhibition in test [5] was found to be 89%.
As to `COc1cc(C(=O)NC(=O)Nc2cccc(NC(=O)c3cc4ccccc4[nH]3)c2)cc(OC)c1OC`, the values for the IC50 (in test [1]; with C3H 10T1/2 [3]) were 110 nM and 220 nM, respectively. The inhibition in [2] was 85%; in [5] it was 90%. The inhibition at 10 µM with C3H 10T1/2 [4] is 97%.
`COc1cc(C(=O)NC(=N)Nc2ccc(Cl)c(NC(=O)c3ccccc3)c2)cc(OC)c1OC`: the IC50 (in test [1]; in the test with C3H 10T1/2 [3]) was 370 nM each time.
Turning to `COc1cc(C(=O)NC(=S)Nc2ccc(Cl)c(NC(=O)c3ccccc3)c2)cc(OC)c1OC`, the IC50 amounted to 190 nM in test [1] and 990 nM in the test on C3H 10T1/2 [3]. The inhibition worked out at 69% in [2] and 89% in test [5]. The inhibition at 10 µM with C3H 10T1/2 [4] stood at 96%.
Consider `COc1cc(C(=O)NC(=N)Nc2ccc(Cl)c(NC(=O)c3ccc(-c4ccccc4)cc3)c2)cc(OC)c1OC`, for which the IC50 in test [1] was found to be 70 nM; in the test on C3H 10T1/2 [3], 130 nM.
`COc1cc(C(=O)NC(=N)Nc2cccc(-c3cc4ccccc4[nH]3)c2)cc(OC)c1OC`: the IC50 in test [1] came out at 70 nM; with C3H 10T1/2 [3], 180 nM.
As for `COc1cc(C(=O)NC(=O)Nc2cccc(NC(=O)c3ccccc3)c2)cc(OC)c1OC`, the half-inhibitory concentration (IC50) at Protein smoothened came out at 107 nM; in [1] it was 160 nM; in the test with C3H 10T1/2 [3], 130 nM; in [6], 106 nM; in [9], 160 nM. In addition, the inhibition in [2] came out at 76%; in test [5], 96%. In addition, the inhibition at 10 µM in the test with C3H 10T1/2 [4] stood at 101%. In addition, the outcome in the test filed under Rattus norvegicus was inactive.

The record behind these values is ChEMBL document CHEMBL2029339, “Acylthiourea, acylurea, and acylguanidine derivatives with potent hedgehog inhibiting activity” (J Med Chem, 2012).
